Source: ChEMBL document CHEMBL1121543, “Synthesis of selenium-75 labeled tertiary diamines: new brain imaging agents” (J Med Chem, 1980)

What was measured:
Rattus norvegicus [1] = experiment: Organ distribution in rat heart 30 minutes after intravenous injection; type: ADME, organism-based; details: in vivo, 0.5 h
In short: (§1)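 Male Sprague-Dawley rats (220-300 g) given 0.2 mL Se-75 labeled compound (0.5-2.0 μCi) iv via femoral vein under light ether anesthesia; killed under ether by heart removal at set times; organs excised and counted in a well counter. Percent dose per organ from comparison with diluted aliquots of injected dose; blood and muscle totals assume 7% and 40% of body weight. Average of two or three rats, with range.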

Rattus norvegicus [2] = experiment: Organ distribution in rat heart 2 minutes after intravenous injection; type: ADME, organism-based; details: in vivo; in short: as §1
Rattus norvegicus [3] = experiment: Organ distribution in rat muscle 30 minutes after intravenous injection; type: ADME, organism-based, Muscle tissue; details: in vivo, 0.5 h; in short: as §1
Rattus norvegicus [4] = experiment: Organ distribution in rat muscle 2 minutes after intravenous injection; type: ADME, organism-based, Muscle tissue; details: in vivo; in short: as §1
Rattus norvegicus [5] = experiment: Organ distribution in rat kidney 30 minutes after intravenous injection; type: ADME, organism-based; details: in vivo, 0.5 h; in short: as §1
Rattus norvegicus [6] = experiment: Organ distribution in rat kidney 2 hr after intravenous injection; type: ADME, organism-based; details: in vivo; in short: as §1
Rattus norvegicus [7] = experiment: Organ distribution in rat liver 2 hr after intravenous injection; type: ADME, organism-based; details: in vivo; in short: as §1
Rattus norvegicus [8] = experiment: Organ distribution in rat brain 2 hr after intravenous injection; type: ADME, organism-based; details: in vivo; in short: as §1
Rattus norvegicus [9] = experiment: Organ distribution in rat blood 2 hr after intravenous injection; type: ADME, organism-based; details: in vivo; in short: as §1
Rattus norvegicus [10] = experiment: Organ distribution in rat brain 2 minutes after intravenous injection; type: ADME, organism-based; details: in vivo; in short: as §1
Rattus norvegicus [11] = experiment: Organ distribution in rat heart 2 hr after intravenous injection; type: ADME, organism-based; details: in vivo; in short: as §1
Rattus norvegicus [12] = experiment: Organ distribution in rat blood 30 minutes after intravenous injection; type: ADME, organism-based; details: in vivo, 0.5 h; in short: as §1
Rattus norvegicus [13] = experiment: Organ distribution in rat brain 30 minutes after intravenous injection; type: ADME, organism-based; details: in vivo, 0.5 h; in short: as §1
Rattus norvegicus [14] = experiment: Organ distribution in rat liver 30 minutes after intravenous injection; type: ADME, organism-based; details: in vivo, 0.5 h; in short: as §1
Rattus norvegicus [15] = experiment: Organ distribution in rat muscle 2 hr after intravenous injection; type: ADME, organism-based, Muscle tissue; details: in vivo; in short: as §1
Rattus norvegicus [16] = experiment: Organ distribution in rat blood 2 minutes after intravenous injection; type: ADME, organism-based; details: in vivo; in short: as §1
Rattus norvegicus [17] = experiment: Organ distribution in rat lung 2 minutes after intravenous injection; type: ADME, organism-based; details: in vivo; in short: as §1
Rattus norvegicus [18] = experiment: Organ distribution in rat kidney 2 minutes after intravenous injection; type: ADME, organism-based; details: in vivo; in short: as §1
Rattus norvegicus [19] = experiment: Organ distribution in rat liver 2 minutes after intravenous injection; type: ADME, organism-based; details: in vivo; in short: as §1
Rattus norvegicus [20] = experiment: Organ distribution in rat lung 30 minutes after intravenous injection; type: ADME, organism-based; details: in vivo, 0.5 h; in short: as §1
Rattus norvegicus [21] = experiment: Organ distribution in rat lung 2 hr after intravenous injection; type: ADME, organism-based; details: in vivo; in short: as §1
Rattus norvegicus [22] = experiment: Organ distribution in rat blood 30 min after intravenous injection; type: ADME, organism-based; details: in vivo, 0.5 h; in short: as §1

SMILES	Dose/organ (Rattus norvegicus [1])	Dose/organ (Rattus norvegicus [2])	Dose/organ (Rattus norvegicus [3])	Dose/organ (Rattus norvegicus [4])	Dose/organ (Rattus norvegicus [5])	Dose/organ (Rattus norvegicus [6])	Dose/organ (Rattus norvegicus [7])	Dose/organ (Rattus norvegicus [8])	Dose/organ (Rattus norvegicus [9])	Dose/organ (Rattus norvegicus [10])	Dose/organ (Rattus norvegicus [11])	Dose/organ (Rattus norvegicus [12])	Dose/organ (Rattus norvegicus [13])	Dose/organ (Rattus norvegicus [14])	Dose/organ (Rattus norvegicus [15])	Dose/organ (Rattus norvegicus [16])	Dose/organ (Rattus norvegicus [17])	Dose/organ (Rattus norvegicus [18])	Dose/organ (Rattus norvegicus [20])	Dose/organ (Rattus norvegicus [21])	other results
C1CCN(CC[Se]CCN2CCCCC2)CC1	0.89%	3.04%	13.4%	7.39%	9.21%	2.89%	15.9%	1.63%	0.65%	1.09%	0.19%	0.87%	1.49%	14.3%	12%	4.58%	20%	7.14%	2.83%	0.85%	Dose/organ (Rattus norvegicus [19]): 12%
CN(C)CC[Se]CCN(C)C	0.81%	2.21%	11.8%	14.1%	5.6%	3.92%	12.2%	0.71%	0.53%	0.49%	0.54%		0.49%	15.1%	15.2%	2.82%	11.36%	9.46%	5.77%	4.74%	Dose/organ (Rattus norvegicus [22]): 0.74%; Dose/organ (Rattus norvegicus [19]): 12.82%
CC(C)N(CC[Se]CCN(C(C)C)C(C)C)C(C)C	0.55%	2.35%	14.2%	9.88%	6.19%	2.28%	13.1%	0.35%	1.04%	0.25%	0.3%	1.17%	0.33%	16%	15%	2.96%	11.2%	11.4%	3.44%	1.11%	Dose/organ (Rattus norvegicus [19]): 11.9%
C1CN(CC[Se]CCN2CCOCC2)CCO1	0.22%	0.45%	14.4%	10.5%	4.03%	3.42%	21.7%	0.56%	2.46%	3.19%	0.18%	2.82%	1.53%	23.2%	17.7%	3.13%	2.77%	9.89%	1.79%	0.94%	Dose/organ (Rattus norvegicus [19]): 18.3%
C[N+](C)(C)CC[Se]CC[N+](C)(C)C	0.15%		9.52%		6.01%	2.75%	3.04%	0.06%	0.36%		0.05%	5.16%	0.06%	5.74%	5.48%				0.63%	0.2%	
